Laboratory results: ChEMBL document CHEMBL1138070, “Inhibitors of HCV NS5B polymerase: synthesis and structure-activity relationships of N-alkyl-4-hydroxyquinolon-3-yl-benzothiadiazine sulfamides” (Bioorg Med Chem Lett, 2006)

How the values were obtained:
[1] = target: T1, RNA-directed RNA polymerase (Hepacivirus hominis, UniProt O39930); test: Inhibition of HCV 1a NS5B RNA polymerase
[2] = test system: Hepatitis C virus; test: Inhibition of HCV 1b replication in presence of 5% fetal calf serum; format: functional, organism-based, Hepatitis C virus subtype 1b
Summary of the method: (§1)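 Genotype 1b HCV replicon cell culture assay. The medium held 5% fetal calf serum […] and 40% human serum […]. EC50 is the mean of at least two independent determinations, standard deviation ±10%.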

[3] = target: T1, RNA-directed RNA polymerase; test: Inhibition of HCV 1b NS5B RNA polymerase; design: species or system Hepatitis C virus subtype 1b
[4] = test system: Hepatitis C virus; test: Inhibition of HCV 1b replication in presence of 40% human serum; format: functional, organism-based, Hepatitis C virus subtype 1b; summary of the method: as §1

T1 sequence (O39930 whole entry): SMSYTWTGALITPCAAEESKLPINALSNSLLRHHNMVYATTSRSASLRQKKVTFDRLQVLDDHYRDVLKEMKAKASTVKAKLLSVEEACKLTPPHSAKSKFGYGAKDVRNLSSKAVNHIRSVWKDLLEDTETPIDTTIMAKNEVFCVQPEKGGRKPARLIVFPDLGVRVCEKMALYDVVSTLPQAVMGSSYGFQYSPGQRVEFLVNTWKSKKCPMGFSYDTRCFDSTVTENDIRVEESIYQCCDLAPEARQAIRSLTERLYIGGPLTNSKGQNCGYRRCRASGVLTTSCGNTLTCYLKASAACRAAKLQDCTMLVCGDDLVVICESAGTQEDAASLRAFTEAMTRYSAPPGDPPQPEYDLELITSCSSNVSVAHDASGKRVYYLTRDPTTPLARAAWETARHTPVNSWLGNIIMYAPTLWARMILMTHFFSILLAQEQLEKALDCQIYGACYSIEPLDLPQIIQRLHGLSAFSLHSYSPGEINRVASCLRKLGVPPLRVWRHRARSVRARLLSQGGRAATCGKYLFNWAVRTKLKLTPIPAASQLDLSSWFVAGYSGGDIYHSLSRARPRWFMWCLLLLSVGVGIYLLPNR

Compound	IC50 [1] [µM]	other results
CC(C)CCn1c(=O)c(C2=NS(=O)(=O)c3cc(NS(=O)(=O)Nc4cccc(C(=O)NCC(N)=O)c4)ccc3N2)c(O)c2cccnc21	0.043	
CC(C)CCn1c(=O)c(C2=NS(=O)(=O)c3cc(NS(N)(=O)=O)ccc3N2)c(O)c2cccnc21	0.009	EC50 [2]: 0.017 µM; IC50 [3]: 0.0028 µM
CC(C)CCn1c(=O)c(C2=Nc3ccc(NS(=O)(=O)Nc4ccc(C(N)=O)cc4)cc3S(=O)(=O)N2)c(O)c2cccnc21	0.018	
COCCOC(=O)NS(=O)(=O)Nc1ccc2c(c1)S(=O)(=O)NC(c1c(O)c3cccnc3n(CCC(C)C)c1=O)=N2	0.087	
CC(C)CCn1c(=O)c(C2=Nc3ccc(NS(=O)(=O)NCCC(N)=O)cc3S(=O)(=O)N2)c(O)c2cccnc21	0.02	
CC(C)CCn1c(=O)c(C2=NS(=O)(=O)c3cc(NS(=O)(=O)N(C)C(=O)OCc4ccccc4)ccc3N2)c(O)c2cccnc21	0.121	
CC(C)CCn1c(=O)c(C2=Nc3ccc(NS(=O)(=O)NCCc4ccccc4)cc3S(=O)(=O)N2)c(O)c2cccnc21	0.018	EC50 [2]: 1.27 µM; IC50 [3]: 0.037 µM
C#CCOC(=O)NS(=O)(=O)Nc1ccc2c(c1)S(=O)(=O)N=C(c1c(O)c3cccnc3n(CCC(C)C)c1=O)N2	0.072	
CC(C)CCn1c(=O)c(C2=NS(=O)(=O)c3cc(NS(=O)(=O)NCc4ccccc4)ccc3N2)c(O)c2cccnc21	0.0055	EC50 [2]: 0.398 µM; IC50 [3]: 0.044 µM
CC(C)CCn1c(=O)c(C2=NS(=O)(=O)c3cc(NS(C)(=O)=O)ccc3N2)c(O)c2cccnc21	0.0024	IC50 [3]: 0.006 µM
C=CCOC(=O)NS(=O)(=O)Nc1ccc2c(c1)S(=O)(=O)N=C(c1c(O)c3cccnc3n(CCC(C)C)c1=O)N2	0.088	
CC(C)CCn1c(=O)c(C2=Nc3ccc(NS(=O)(=O)NC(=O)OCCCl)cc3S(=O)(=O)N2)c(O)c2cccnc21	0.189	
CC(C)CCn1c(=O)c(C2=Nc3ccc(NS(=O)(=O)NCCN)cc3S(=O)(=O)N2)c(O)c2cccnc21	0.01	
CNS(=O)(=O)Nc1ccc2c(c1)S(=O)(=O)NC(c1c(O)c3ccccc3n(NC3CCC3)c1=O)=N2	0.0087	EC50 [2]: 0.011 µM; EC50 [4]: 0.42 µM
CNS(=O)(=O)Nc1ccc2c(c1)S(=O)(=O)NC(c1c(O)c3cccnc3n(CCC(C)C)c1=O)=N2	0.014	
CC(C)CCn1c(=O)c(C2=Nc3ccc(NS(=O)(=O)NC(=O)OCCC#N)cc3S(=O)(=O)N2)c(O)c2cccnc21	0.035	EC50 [2]: 0.098 µM; IC50 [3]: 0.0067 µM
CC(C)CCn1c(=O)c(C2=Nc3ccc(NS(=O)(=O)NC(=O)OCc4ccccc4)cc3S(=O)(=O)N2)c(O)c2cccnc21	0.058	
CC(C)CCn1c(=O)c(C2=Nc3ccc(NS(=O)(=O)NC4CCNCC4)cc3S(=O)(=O)N2)c(O)c2cccnc21	0.032	
CC(C)CCn1c(=O)c(C2=Nc3ccc(NS(=O)(=O)NCc4cccc([N+](=O)[O-])c4)cc3S(=O)(=O)N2)c(O)c2cccnc21	0.013	
CC(C)CCn1c(=O)c(C2=Nc3ccc(NS(=O)(=O)NN4CCCC4)cc3S(=O)(=O)N2)c(O)c2cccnc21	0.027	

Compound	IC50 [1] [µM]	other results
CC(C)CCn1c(=O)c(C2=Nc3ccc(NS(=O)(=O)NCCO)cc3S(=O)(=O)N2)c(O)c2cccnc21	0.107	
CC(C)CCn1c(=O)c(C2=Nc3ccc(NS(=O)(=O)NC(=O)OCCN)cc3S(=O)(=O)N2)c(O)c2cccnc21	0.021	
COc1cccc(CNS(=O)(=O)Nc2ccc3c(c2)S(=O)(=O)NC(c2c(O)c4cccnc4n(CCC(C)C)c2=O)=N3)c1	0.015	
COC(=O)c1ccccc1NS(=O)(=O)Nc1ccc2c(c1)S(=O)(=O)NC(c1c(O)c3cccnc3n(CCC(C)C)c1=O)=N2	0.129	
COC(=O)c1ccc(NS(=O)(=O)Nc2ccc3c(c2)S(=O)(=O)N=C(c2c(O)c4cccnc4n(CCC(C)C)c2=O)N3)cc1	0.048	
CNC(=O)c1ccc(NS(=O)(=O)Nc2ccc3c(c2)S(=O)(=O)N=C(c2c(O)c4cccnc4n(CCC(C)C)c2=O)N3)cc1	0.043	
COC(=O)NS(=O)(=O)Nc1ccc2c(c1)S(=O)(=O)N=C(c1c(O)c3cccnc3n(CCC(C)C)c1=O)N2	0.063	
CC(C)CCn1c(=O)c(C2=Nc3ccc(NS(=O)(=O)NC(=O)OCC(=O)O)cc3S(=O)(=O)N2)c(O)c2cccnc21	0.05	
CC(C)CCn1c(=O)c(C2=NS(=O)(=O)c3cc(NS(=O)(=O)Nc4cccc(C(N)=O)c4)ccc3N2)c(O)c2cccnc21	0.043	
CC(C)CCn1c(=O)c(C2=NS(=O)(=O)c3cc(NS(=O)(=O)Nc4ccc(C(=O)O)cc4)ccc3N2)c(O)c2cccnc21	0.02	
CC(C)CCn1c(=O)c(C2=Nc3ccc(NS(=O)(=O)NC4CCCC4)cc3S(=O)(=O)N2)c(O)c2cccnc21	0.039	
CCOC(=O)COC(=O)NS(=O)(=O)Nc1ccc2c(c1)S(=O)(=O)NC(c1c(O)c3cccnc3n(CCC(C)C)c1=O)=N2	0.061	
NS(=O)(=O)Nc1ccc2c(c1)S(=O)(=O)NC(c1c(O)c3ccccc3n(NC3CCC3)c1=O)=N2	0.0052	EC50 [2]: 0.003 µM; EC50 [4]: 0.081 µM; IC50 [3]: 0.0004 µM
CC(C)CCn1c(=O)c(C2=Nc3ccc(NS(=O)(=O)NC(=O)OCCOCc4ccccc4)cc3S(=O)(=O)N2)c(O)c2cccnc21	0.096	
CC(C)CCn1c(=O)c(C2=Nc3ccc(NS(=O)(=O)Nc4cccc(C(=O)O)c4)cc3S(=O)(=O)N2)c(O)c2cccnc21	0.115	
CC(C)CCn1c(=O)c(C2=Nc3ccc(NS(=O)(=O)Nc4ccccc4)cc3S(=O)(=O)N2)c(O)c2cccnc21	0.041	
CC(C)CCn1c(=O)c(C2=Nc3ccc(NS(=O)(=O)NC4CCCCC4)cc3S(=O)(=O)N2)c(O)c2cccnc21	0.067	
COc1ccc(CNS(=O)(=O)Nc2ccc3c(c2)S(=O)(=O)N=C(c2c(O)c4cccnc4n(CCC(C)C)c2=O)N3)cc1	0.01	
COc1ccccc1CNS(=O)(=O)Nc1ccc2c(c1)S(=O)(=O)NC(c1c(O)c3cccnc3n(CCC(C)C)c1=O)=N2	0.057	
CCOC(=O)c1cccc(NS(=O)(=O)Nc2ccc3c(c2)S(=O)(=O)NC(c2c(O)c4cccnc4n(CCC(C)C)c2=O)=N3)c1	0.132	
